Assay results reported in ChEMBL document CHEMBL3102784, “Salicylanilide diethyl phosphates: synthesis, antimicrobial activity and cytotoxicity” (Bioorg Med Chem, 2014).
Values after ≈ are worked out from the molar mass of the structure shown.

Legend:
Format in all cases: functional
[1] = test system: Mycobacterium tuberculosis; assay: Antimycobacterial activity against Mycobacterium tuberculosis H37Rv My 331/88 after 21 days; conditions: H37Rv My 331/88, 504 h
Outline: (§1)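 Micromethod MIC in Šula's semisynthetic medium at 37 °C. Compounds added in DMSO at 1000 down to 0.032 µmol/L. Isoniazid standard in sterile water at 0.5–250 µmol/L. Inocula: H37Rv 10^3, M. avium 10^5, M. kansasii 10^4. Read at 14 and 21 d, plus 7 d for M. kansasii.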

[2] = test system: Mycobacterium tuberculosis; assay: Antimycobacterial activity against Mycobacterium tuberculosis H37Rv My 331/88 after 14 days; conditions: H37Rv My 331/88, 336 h; outline: as §1
[3] = test system: Mycobacterium kansasii; assay: Antimycobacterial activity against Mycobacterium kansasii My 235/80 after 7 days; conditions: My 235/80, 168 h; outline: as §1
[4] = test system: Mycobacterium kansasii; assay: Antimycobacterial activity against Mycobacterium kansasii My 235/80 after 14 days; conditions: My 235/80, 336 h; outline: as §1
[5] = test system: Mycobacterium kansasii; assay: Antimycobacterial activity against Mycobacterium kansasii 6509/96 after 14 days; conditions: 6509/96, 336 h; outline: as §1
[6] = test system: Mycobacterium avium; assay: Antimycobacterial activity against isoniazid, rifampicin, ethambutol and ofloxacin-resistant Mycobacterium avium My 330/88 after 14 days; conditions: My 330/88, 336 h; outline: as §1
[7] = test system: Mycobacterium kansasii; assay: Antimycobacterial activity against Mycobacterium kansasii My 235/80 after 21 days; conditions: My 235/80, 504 h; outline: as §1
[8] = test system: Mycobacterium avium; assay: Antimycobacterial activity against isoniazid, rifampicin, ethambutol and ofloxacin-resistant Mycobacterium avium My 330/88 after 21 days; conditions: My 330/88, 504 h; outline: as §1
[9] = test system: Mycobacterium kansasii; assay: Antimycobacterial activity against Mycobacterium kansasii 6509/96 after 7 days; conditions: 6509/96, 168 h; outline: as §1
[10] = test system: Mycobacterium kansasii; assay: Antimycobacterial activity against Mycobacterium kansasii 6509/96 after 21 days; conditions: 6509/96, 504 h; outline: as §1
[11] = test system: Trichophyton mentagrophytes; assay: Antifungal activity against Trichophyton mentagrophytes 445 after 120 hrs by broth microdilution method; conditions: Trichophyton mentagrophytes, 445, 120 h
Outline: (§2)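 Filamentous dermatophyte tested by broth microdilution in RPMI 1640 with glutamine, fluconazole as reference. Value expressed as IC50 relative to growth control. Read at 72 and 120 h.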

[12] = test system: Lichtheimia corymbifera; assay: Antifungal activity against Absidia corymbifera 272 after 24 hrs by broth microdilution method; conditions: Lichtheimia corymbifera, 272, 24 h
Outline: (§3)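 Broth microdilution in RPMI 1640 with glutamine, fluconazole as reference. For yeasts, MIC is ≥80% growth reduction (IC80) versus control. For filamentous fungi, the value is expressed as IC50. Readings at 24 and 48 h.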

[13] = test system: Trichosporon asahii; assay: Antifungal activity against Trichosporon asahii 1188 after 24 hrs by broth microdilution method; conditions: Trichosporon asahii, 1188, 24 h; outline: as §3
[14] = test system: Candida albicans; assay: Antifungal activity against Candida albicans ATCC 44859 after 24 hrs by broth microdilution method; conditions: ATCC 44859, 24 h; outline: as §3
[15] = test system: Trichophyton mentagrophytes; assay: Antifungal activity against Trichophyton mentagrophytes 445 after 72 hrs by broth microdilution method; conditions: Trichophyton mentagrophytes, 445, 72 h; outline: as §2
[16] = test system: Aspergillus fumigatus; assay: Antifungal activity against Aspergillus fumigatus 231 after 24 hrs by broth microdilution method; conditions: Aspergillus fumigatus, 231, 24 h; outline: as §3
[17] = test system: Pichia kudriavzevii; assay: Antifungal activity against Candida krusei E28 after 24 hrs by broth microdilution method; conditions: E28, 24 h; outline: as §3
[18] = test system: Lichtheimia corymbifera; assay: Antifungal activity against Absidia corymbifera 272 after 48 hrs by broth microdilution method; conditions: Lichtheimia corymbifera, 272, 48 h; outline: as §3
[19] = test system: Pichia kudriavzevii; assay: Antifungal activity against Candida krusei E28 after 48 hrs by broth microdilution method; conditions: E28, 48 h; outline: as §3
[20] = test system: Aspergillus fumigatus; assay: Antifungal activity against Aspergillus fumigatus 231 after 48 hrs by broth microdilution method; conditions: Aspergillus fumigatus, 231, 48 h; outline: as §3
[21] = test system: Trichosporon asahii; assay: Antifungal activity against Trichosporon asahii 1188 after 48 hrs by broth microdilution method; conditions: Trichosporon asahii, 1188, 48 h; outline: as §3
[22] = test system: Candida albicans; assay: Antifungal activity against Candida albicans ATCC 44859 after 48 hrs by broth microdilution method; conditions: ATCC 44859, 48 h; outline: as §3
[23] = test system: Staphylococcus aureus; assay: Antibacterial activity against methicillin-resistant Staphylococcus aureus H 5996/08 after 24 hrs by broth microdilution method; conditions: H 5996/08, 24 h
Outline: (§4)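 Broth microdilution in Mueller–Hinton broth, compounds dissolved in DMSO, tested over a dilution series from 500 downward. MIC taken as ≥95% growth reduction (IC95) versus drug-free control. Benzylpenicillin comparator. Readings at 24 and 48 h.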

[24] = test system: Staphylococcus aureus; assay: Antibacterial activity against methicillin-resistant Staphylococcus aureus H 5996/08 after 48 hrs by broth microdilution method; conditions: H 5996/08, 48 h; outline: as §4
[25] = test system: Staphylococcus epidermidis; assay: Antibacterial activity against Staphylococcus epidermidis H 6966/08 after 48 hrs by broth microdilution method; conditions: H 6966/08, 48 h; outline: as §4
[26] = test system: Staphylococcus aureus; assay: Antibacterial activity against Staphylococcus aureus CCM 4516/08 after 48 hrs by broth microdilution method; conditions: CCM 4516/08, 48 h; outline: as §4
[27] = test system: Staphylococcus epidermidis; assay: Antibacterial activity against Staphylococcus epidermidis H 6966/08 after 24 hrs by broth microdilution method; conditions: H 6966/08, 24 h; outline: as §4
[28] = test system: Staphylococcus aureus; assay: Antibacterial activity against Staphylococcus aureus CCM 4516/08 after 24 hrs by broth microdilution method; conditions: CCM 4516/08, 24 h; outline: as §4

Nc1ccc(C(=O)O)c(O)c1 [AMINOSALICYLIC ACID]
MIC [1]: 62.5 µM (≈ 9.57 µg/mL) | MIC [2]: 62.5 µM (≈ 9.57 µg/mL) | MIC [3]: 125 µM (≈ 19.1 µg/mL) | MIC [4]: 1000 µM (≈ 153 µg/mL) | MIC [5]: 125 µM (≈ 19.1 µg/mL) | MIC [6]: 32 µM (≈ 4.9 µg/mL) | MIC [7]: > 1000 µM | MIC [8]: 125 µM (≈ 19.1 µg/mL) | MIC [9]: 32 µM (≈ 4.9 µg/mL) | MIC [10]: 500 µM (≈ 76.6 µg/mL)

OC(Cn1cncn1)(Cn1cncn1)c1ccc(F)cc1F [FLUCONAZOLE]
MIC50 [11]: 26 µM (≈ 7.96 µg/mL) | MIC50 [12]: > 50 µM | MIC80 [13]: 4 µM (≈ 1.23 µg/mL) | MIC80 [14]: 1 µM (≈ 0.306 µg/mL) | MIC50 [15]: 17 µM (≈ 5.21 µg/mL) | MIC50 [16]: > 50 µM | MIC80 [17]: > 50 µM | MIC50 [18]: > 50 µM | MIC80 [19]: > 50 µM | MIC50 [20]: > 50 µM | MIC80 [21]: 9 µM (≈ 2.76 µg/mL) | MIC80 [22]: 2 µM (≈ 0.613 µg/mL)

CC1(C)S[C@@H]2[C@H](NC(=O)Cc3ccccc3)C(=O)N2[C@H]1C(=O)O [PENICILLIN G]
MIC95 [23]: 62.5 µM (≈ 20.9 µg/mL) | MIC95 [24]: 125 µM (≈ 41.8 µg/mL) | MIC95 [25]: 250 µM (≈ 83.6 µg/mL) | MIC95 [26]: 0.98 µM (≈ 0.328 µg/mL) | MIC95 [27]: 250 µM (≈ 83.6 µg/mL) | MIC95 [28]: 0.98 µM (≈ 0.328 µg/mL)
